# Test results as given in ChEMBL document CHEMBL4513216, “Probing the Open Global Health Chemical Diversity Library for Multistage-Active Starting Points for Next-Generation Antimalarials” (ACS Infect Dis, 2020).
# Assay: Toxicity liver stage against HepG2, at 10uM
# Assay type: cell-based
# Set-up: test concentration 10 uM, cell line HepG2-A16-CD81EGFP
# Details: human, HepG2-A16-CD81EGFP cells; read-out: INHIBITION
# Summary of the method: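 Uninfected HepG2-A16-CD81EGFP cells, 3 × 10^3 per well, 1536-well, plated on prespotted compound at 10 μM final, parasite-free screening media added to match infected plates; puromycin 10 μM positive, DMSO 0.5% negative; run in parallel with 48 h PbLuc assay at 37 °C, 5% CO2; viability by CellTiter-Glo luminescence, normalized to controls.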
row,Structure (SMILES),cytotoxicity at 10 µM [%]
1,O=C1CO[C@H]2CN(Cc3cccnc3)C[C@H]2N1,-4
2,O=S(=O)(Cc1ccccc1)NC[C@H]1Cn2ccnc2CO1,6.88
3,Cn1nc(-c2ccccc2)c(Br)c1C(=O)O,-48.3
4,Cc1n[nH]c2c1C(c1cccnc1)SCC(=O)N2 (configuration not stated),-7.46
5,COc1ccc(N2CCN(C(=O)COc3nccc(C)n3)CC2)cc1,-6.16
6,COC(CNC(=O)C1CCN(S(C)(=O)=O)CC1)c1ccc(C)s1 (configuration not stated),-0.0506
7,CC1(C)OCC(CNC(=O)c2cnn(-c3cc(Cl)ccc3Cl)c2N)O1 (configuration not stated),2.84
8,CC(C)N1CCc2c(C#N)c(NCc3ccco3)n3cnnc3c2C1,-2.02
9,Cc1nc2[nH]cnc(NCCN3CCOCC3)c-2n1,3.22
10,Cc1cn([C@@H]2CC3(CCNCC3)OC[C@@]2(C)O)c(=O)[nH]c1=O,-5.6
11,O=C1CCOC[C@]2(CN(Cc3ccccc3)C[C@H]2c2ccccc2)N1,-14.1
12,Cc1noc(C)c1-c1nc(C2CCCN(C(=O)CN)C2)ccc1CO (configuration not stated),-3.11
13,CCn1cc(S(=O)(=O)N2CCC(C3CCCCN(C)C3=O)CC2)c(C)n1 (configuration not stated),6.58
14,CN([C@@H]1CC[C@@H](N2CCCC2)[C@@H]1O)S(=O)(=O)c1ccccc1,-4.29
15,Cc1cc(C)nc(C2CCN(c3ccncn3)C2)n1 (configuration not stated),-0.419
16,CC(=O)Nc1nc(C2CCN(C(=O)C3CCC3)CC2)cs1,-2.36
17,COCC(=O)N1CCCC(c2cccc(-n3ccnc3)n2)C1 (configuration not stated),-9.69
18,OC1(Cn2ccc3ccncc32)CCN(Cc2ccccn2)CC1,2.42
19,CN1CCN(C(=O)CCC(=O)c2cccs2)Cc2ccccc21,-57.8
20,Cc1ccccc1CN1CCCN(S(=O)(=O)N(C)C2CCCCC2)CC1,11.5
21,COc1c(C(=O)NC(C)CC(=O)c2cccs2)c(C)nn1C (configuration not stated),-10.1
22,Cc1csc(CCNC(=O)N2CCC(C(N)=O)CC2)n1,-2.71

row,Structure (SMILES),cytotoxicity at 10 µM [%]
1,Cc1cccc(CCC(=O)Nc2ccnn2C2CCS(=O)(=O)C2)c1 (configuration not stated),0.499
2,O=C(NCCNc1ccccn1)NC1CCOC2(CCCCC2)C1 (configuration not stated),-8.8
3,NC(=O)C1CN(c2ccc3cc(Br)ccc3n2)CCO1 (configuration not stated),4.94
4,CC1CCCN(C(=O)c2ccc(N(C)Cc3cnn(C)c3)nc2)C1 (configuration not stated),2.22
5,CSCCc1ccc(NC(=O)NC(C)Cn2cncn2)cc1 (configuration not stated),2.56
6,Cc1c(Br)cccc1S(=O)(=O)NCc1ccnn1C,43
7,CC(NC(=O)Cc1ccon1)c1ccc(OCC2CC2)c(F)c1 (configuration not stated),5.47
8,O=C(NCCc1nnc2n1CCC2)NCC1(c2ccccc2)CC1,-7.35
9,CC(C)c1ncncc1C(=O)NCCN1CCCCC1C (configuration not stated),-6.06
10,CSCC(CCO)NC(=O)Nc1ccc(C)cc1Br (configuration not stated),-11.8
11,CNc1cc(N2CCCC2CNCc2cccs2)ncn1 (configuration not stated),-12.3
12,CCN(CC)Cc1ccc(C(=O)NC2CCc3cc(Br)ccc32)o1 (configuration not stated),-3.3
13,CN(C)S(=O)(=O)c1ccc2c(c1)N(Cc1nccn1C)CC2,-3.42
14,COc1ccccc1-c1cc(NC(=O)CCC2CCCO2)[nH]n1 (configuration not stated),-0.394
15,CCn1nc2c(cc1=O)CN(Cc1ccc(-n3cccn3)cc1)CC2,-134
16,Cc1cc(C)n(-c2ccc(C(C)NS(N)(=O)=O)cc2)n1 (configuration not stated),-7.76
17,Cc1ccc(C)c(CS(=O)(=O)CC(=O)Nc2ccc(F)cc2F)c1,3.28
18,COc1cc(OC)c(CNC(=O)NCC(=O)N(C)C)c(OC)c1,3.27
19,CCOC(C)c1noc(CN(C)C(=O)C2C(C)(C)C2(C)C)n1 (configuration not stated),9.5
20,CC(C)COC(C)C(=O)NCCNC(=O)C(C)C (configuration not stated),-15.2
21,Cc1cc(C)n(Cc2ccc(C(=O)NCCN3CCOCC3)cc2)n1,-14.8
22,CCc1nnc2n1CCN(C(=O)c1cnc3ccccc3n1)C2,-7.7

row,Structure (SMILES),cytotoxicity at 10 µM [%]
1,COCCN1CC[C@@H]2OC[C@H](C(=O)N(C)Cc3ccccn3)C[C@@H]2C1,-98.5
2,O=C1CO[C@@H]2CNC[C@H]2N1CC1CC1,-95.7
3,Cc1ncsc1CN1C[C@@H]2CN(S(C)(=O)=O)CCO[C@@H]2C1,-105
4,Cn1cc(CN2C[C@@H]3CCC[C@@H](OCc4cccnc4)[C@@H]3C2)cn1,-107
5,CS(=O)(=O)N1C[C@@H](NC(=O)c2ccno2)[C@@H]2OCCC[C@@H]21,-108
6,CN(C)Cc1cnc2n1CCN(C(=O)C1CC=CC1)CC2,-81.3
7,Cc1ccc2c(c1)C1(CCN(C(N)=O)CC1)CN2C(=O)N(C)C,-79.1
8,COCCNC(=O)c1cc2c(c3ccccc3n2C)n1C(=O)N(C)C,-72.6
9,Cc1cc(C(=O)N2CC[C@@H]3CN(S(C)(=O)=O)CCO[C@@H]3C2)c(C)o1,3.52
10,CS(=O)(=O)N1CCC2(CC1)CC(CC(=O)NC1CC1)c1ccccc12 (configuration not stated),-0.105
11,Cc1[nH]c2ccccc2c1-c1ccnc(N[C@@H](CO)C(C)C)n1,-4.19
12,CCN(Cc1nc(COC)no1)Cc1ccccc1OCC(=O)O,-51.6
13,OC1(CN2CCC(Oc3cccc(C(F)(F)F)c3)CC2)CNCCOC1 (configuration not stated),-5.43
14,Cc1ccnc(CC(C)N(C)c2cc(C3CCNCC3)nc(C)n2)c1 (configuration not stated),-46.2
15,Cc1ccc(CN2C[C@H]3C(=O)N(CC4CC4)C[C@@]3(C(=O)O)C2)c(F)c1F,7.47
16,CCc1nc(NC(=O)NCCc2scnc2C)nn1C,0.102
17,C[C@@H]1CC[C@@H](C)N1C(=O)c1cc(COc2ccccc2)[nH]n1,4.82
18,CC(C)N1CCC(CC(=O)NC(C(=O)O)c2cccc(F)c2)CC1 (configuration not stated),-0.114
19,c1ccc(CCN2CCN(C3CCOC4(CCOCC4)C3)CC2)cc1 (configuration not stated),-3.79
20,CCN(CCN1CCOCC1)C(=O)c1cccnc1,7.42
21,Cc1cc(NCCNc2cccnc2)nc(N)n1,-5.86
22,COc1ccc(CN2CCN(C(=O)N(C)C)[C@@H]3CS(=O)(=O)C[C@@H]32)cc1F,1.24

row,Structure (SMILES),cytotoxicity at 10 µM [%]
1,CC(C)(N)C(=O)N1CCCC(C(=O)c2ccc(C(C)(C)C)cc2)C1 (configuration not stated),-1.1
2,CCc1ccc(C(=O)N2CCC(O)(CN3CCOCC3)C(C)(C)C2)[nH]1 (configuration not stated),0.542
3,COCCOC(=O)N1CCn2nc(CN(C)Cc3nccs3)cc2C1,1.32
4,Cc1cc(-c2nn(C)c(Cl)c2CN2CC[C@H](CO)[C@@H](O)C2)no1,2.45
5,C=Cc1ccc(C(=O)N2CCCC(Nc3ccc(F)c(F)c3)C2)cc1 (configuration not stated),-9.03
6,Cc1ccn2cc(C(=O)N3CCCC(Cn4cc(CO)nn4)C3)nc2c1 (configuration not stated),2.41
7,CC(C)CCn1c(=O)n(CCn2cccc2)c2cc(C(=O)O)cnc21,-2.95
8,Cc1ccc(CN2CCN(Cc3ccncc3)[C@@H]3CS(=O)(=O)C[C@@H]32)cc1,6.86
9,N[C@@H]1c2ccccc2C2(CCN(C(=O)c3ccc(Cl)cn3)CC2)[C@H]1O,-2.21
10,Cc1[nH]c2c(C)ccc(C)c2c1CC(=O)NCCCNc1cccnc1,0.0773
11,CCN(CC)S(=O)(=O)N1CCCC(c2ccc(C(=O)O)cc2)C1 (configuration not stated),-7.27
12,CN(C)S(=O)(=O)N1CCC2(CCCN(Cc3ccc(F)cc3)C2=O)C1 (configuration not stated),-9.67
13,CC(C)NS(=O)(=O)c1cc(C(=O)O)cc(-c2ccccc2CN(C)C)c1,6.41
14,CC(CN1CCCC1)C(=O)N1CCC(c2nccn2CC2CC2)CC1 (configuration not stated),-26.3
15,Cc1cc2cc(C(=O)N[C@@H]3CC[C@@H](N4CCOCC4)[C@@H]3O)ccc2o1,-1.85
16,O=C1NCC2(CCCN(Cc3ccccc3F)C2)Oc2ccccc21 (configuration not stated),6.12
17,CN(Cc1ccccn1)C(=O)c1nc(S(C)(=O)=O)n2ccccc12,-8.01
18,CCn1ccnc1CN1CCN(C(C)C(=O)NC2CCCC2)CC1 (configuration not stated),-4.86
19,Fc1cccc(CN2CCN(Cc3cscn3)CC2)c1,-0.612
20,CN1CCN(c2cc(N3CCCC3CO)ncn2)Cc2ccccc21 (configuration not stated),-5.22
21,CCc1ncc2c(n1)CN(Cc1nc(-c3ccsc3)oc1C)CC2,-8.6
22,O=C(Nc1cccc(CNCc2cccs2)c1)C1CCCC1,-4.59

row,Structure (SMILES),cytotoxicity at 10 µM [%]
1,Cn1ccnc1CN1CCN(c2ccc(C#N)cn2)CC1,-4.2
2,CCCOc1cccc(CNC(=O)CN2CCN(C)CC2C)c1 (configuration not stated),-7.57
3,Cn1cnc(S(=O)(=O)NCCN2CCCCCC2=O)c1Cl,-14.2
4,CC(C)C(C(=O)N1CCC(N(C)c2cccnn2)CC1)n1cncn1 (configuration not stated),-7.44
5,CCN1CCC(CNC(=O)C2(c3cccc(C)c3)CC2)C1 (configuration not stated),1.42
6,Cc1cnn(C2CCCN(C(=O)C3=NN(C)C(=O)CC3)C2)c1 (configuration not stated),-3.71
7,O=C(c1cccc2cccnc12)N1CCCN(c2cccnn2)CC1,-3.2
8,Cc1ccc(CN(Cc2ccccn2)C2CC(C)(C)NC(C)(C)C2)s1,2.7
9,O=C(NCc1ccco1)[C@@H]1CCO[C@@H]2CCN(c3ncccn3)C[C@@H]21,-68.3
10,CCN1C[C@H]2C3(CCN(C(C)=O)CC3)CC[C@@]2(C(=O)N(C)C)C1,-104
11,CC(C)CNC(=O)[C@H]1CCS(=O)(=O)[C@@H]2CN(Cc3cccc(Cl)c3)C[C@H]12,-7.06
12,c1ncn(Cc2cnc3n2CCN(Cc2ccsc2)CC3)n1,6.2
13,Brc1ccc(CNCc2nnc3n2CCC3)s1,-4.2
14,O=S(=O)(C1CC1)N1CCO[C@H]2[C@@H](Oc3cccnc3)CC[C@@H]21,-5.96
15,CCO[C@@H]1CCN(C(=O)c2ccc[nH]2)[C@@H]1Cc1cccnc1,-80.2
16,O=C1CCC2(CCCN(Cc3nccs3)C2)N1CC1CC1 (configuration not stated),-68.4
17,O=C1COC2(CCN(CC3CC3)CC2)CN1c1ccccc1,-14.6
18,O=C(C1CC1)N1CCOC2(CCNCC2)C1,-112
19,Cc1ccc(C(=O)N2CCC3(CCCN(c4ncc(F)cn4)C3)C2)cn1 (configuration not stated),-106
